Assay results gathered from unrelated publications.
Lines come from different studies, so protocols differ.
Target: Dual specificity protein kinase CLK3 (CLK3, Homo sapiens, UniProt P49761)

With CCN(CC)c1ccc(C2=NNC(=O)CC2C)cc1[N+](=O)[O-] (centres unmarked) the remaining activity was 85% (enzyme activity; inhibitor; 10 µM).
CN(C)C(=O)Cn1cc(-c2nc([C@@](C)(c3ccc(-c4cnc(N)nc4)cc3)C3CC3)no2)cn1 gave a remaining binding of 100% (cell-free assay; competition with immobilised ligand; 1 µM).
The ΔTm of Cn1c2c(c3ccc(Cl)c(Cl)c31)C(C#N)C1(CCOCC1)NC2=O (centres unmarked) is reported as 0.1 °C (thermal stability; DSF; 10 µM).
The remaining activity of Cc1cnc(NC2CCOCC2)nc1-n1cnc(C(=O)NC(CN)c2cc(F)cc(Cl)c2)c1 (centres unmarked) is reported as 99% (enzyme activity; inhibitor; radiometric; 1 µM).
For CNC(=O)c1cc(Oc2ccc(NC(=O)Nc3ccc(Cl)c(C(F)(F)F)c3)cc2)ccn1, the inhibition was -1% (enzyme activity; inhibitor; 0.3 µM).
The remaining signal of Cc1ccc(NC(=O)c2ccc(C)c(C(F)(F)F)c2)cc1C#Cc1nn(C2CCC(O)CC2)c2ncnc(N)c12 (centres unmarked) is reported as 83% (cell-free assay; 10 µM).
For N#CC1c2c([nH]c3c(Cl)c(Cl)ccc23)C(=O)NC12CCCCC2 (racemic), the ΔTm was 2.1 °C (thermal stability; DSF; 10 µM).
The inhibition of CN1CC(Oc2cnc(C#N)cc2-c2ccn3nc(NC(=O)C4CC4)cc3c2)C1 is reported as -5% (enzyme activity; inhibitor; 1 µM).
With CCCOc1ccc(OC)c(F)c1C(=O)c1ccc(C(=O)N[C@@H]2CNC[C@H]2NC(=O)c2ccc3[nH]ncc3c2)cc1 the remaining activity was 105% (enzyme activity; inhibitor; 10 µM).
CN(C)c1ncnc(-c2ccc3nc(Nc4cc(CN5CCN(C(=O)CC(F)(F)F)CC5)ccn4)[nH]c3c2)c1Cl gave a remaining binding of 100% (cell-free assay; competition with immobilised ligand; 1 µM).
For Cc1sc(C(=O)NC2COC2)cc1-n1cc(NC(=O)Nc2c(F)cccc2Cl)cn1, the remaining activity was 99.6% (enzyme activity; inhibitor; 10 µM).
The ΔTm of Cn1c2c(c3ccc(Cl)c(Cl)c31)C(C#N)C(C)(C)NC2=O (centres unmarked) is reported as 1.9 °C (thermal stability; DSF; 10 µM).
For O=C(O)[C@@H]1[C@@H](Cn2nnc3ccccc3c2=O)CC[C@H]1C(=O)c1ccc(OCCC2CCOCC2)cc1, the remaining binding was 91% (cell-free assay; competition with immobilised ligand; 1 µM).
For Cc1ccc(Nc2nccc(N(C)c3ccc4c(C)n(C)nc4c3)n2)cc1S(N)(=O)=O, the inhibition was 32% (enzyme activity; inhibitor; 10 µM).
CC(=O)C1=C(C)N(c2cccc(C(F)(F)F)c2)C(=O)N[C@@H]1c1ccc(C#N)nc1 gave a remaining binding of 100% (cell-free assay; competition with immobilised ligand; 1 µM).
CCN1/C(=C/C(C)=O)Sc2ccc(OC)cc21 has a remaining signal of 95% (cell-free assay; 0.5 µM).
For O=C(NC[C@@H]1[C@H]2CN(C(=O)OCc3cc(C(F)(F)F)cc(C(F)(F)F)c3)C[C@@H]12)c1ccc2[nH]nnc2c1, the remaining binding was 78% (cell-free assay; competition with immobilised ligand; 1 µM).
COc1cc2c(N3CCN(C(=O)Nc4ccc(OC(C)C)cc4)CC3)ncnc2cc1OCCCN1CCCCC1 gave a remaining signal of 93.4% (cell-free assay; 0.5 µM).
With COc1ccc2c(O[C@@H]3C[C@H]4C(=O)N[C@]5(C(=O)O)CC5/C=C\CCCCC[C@H](NC(=O)OC5CCCC5)C(=O)N4C3)cc(-c3csc(NC(=O)C(C)C)n3)nc2c1C (some centres unmarked) the remaining binding was 100% (cell-free assay; competition with immobilised ligand; 1 µM).
For C[S+]([O-])c1ccc(-c2nc(-c3ccncc3)c(-c3ccc(F)cc3)[nH]2)cc1 (centres unmarked), the remaining signal was 99.1% (cell-free assay; 0.5 µM).
